Data on five compounds can be found in paper PMC9037807 (RSC Advances, 2021).

For test [1], the target named is T1, ovine COX-1 (Ovis aries, UniProt P05979).
T1 sequence (P05979 25-600): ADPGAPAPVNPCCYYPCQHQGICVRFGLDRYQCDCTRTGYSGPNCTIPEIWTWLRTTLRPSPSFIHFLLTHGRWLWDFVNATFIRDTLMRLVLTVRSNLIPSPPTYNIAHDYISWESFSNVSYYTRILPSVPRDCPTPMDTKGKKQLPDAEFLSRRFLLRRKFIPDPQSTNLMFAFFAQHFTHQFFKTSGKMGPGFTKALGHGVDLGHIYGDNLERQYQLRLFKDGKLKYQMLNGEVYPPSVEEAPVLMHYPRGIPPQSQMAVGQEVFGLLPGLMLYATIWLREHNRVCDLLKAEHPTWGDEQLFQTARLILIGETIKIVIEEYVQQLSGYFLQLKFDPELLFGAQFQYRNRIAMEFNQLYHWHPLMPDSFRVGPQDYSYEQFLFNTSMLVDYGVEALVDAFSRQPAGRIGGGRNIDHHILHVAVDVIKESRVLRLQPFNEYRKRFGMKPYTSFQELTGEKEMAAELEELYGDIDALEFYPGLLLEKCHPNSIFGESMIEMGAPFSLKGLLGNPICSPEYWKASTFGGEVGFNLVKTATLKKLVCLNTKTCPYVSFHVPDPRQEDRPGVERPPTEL
The experiment in a line: In vitro cyclooxygenase. Format: biochemical.

Test [2] deals with T2, ovine COX-2 (Ovis aries, UniProt P79208).
T2 sequence (P79208 17-603): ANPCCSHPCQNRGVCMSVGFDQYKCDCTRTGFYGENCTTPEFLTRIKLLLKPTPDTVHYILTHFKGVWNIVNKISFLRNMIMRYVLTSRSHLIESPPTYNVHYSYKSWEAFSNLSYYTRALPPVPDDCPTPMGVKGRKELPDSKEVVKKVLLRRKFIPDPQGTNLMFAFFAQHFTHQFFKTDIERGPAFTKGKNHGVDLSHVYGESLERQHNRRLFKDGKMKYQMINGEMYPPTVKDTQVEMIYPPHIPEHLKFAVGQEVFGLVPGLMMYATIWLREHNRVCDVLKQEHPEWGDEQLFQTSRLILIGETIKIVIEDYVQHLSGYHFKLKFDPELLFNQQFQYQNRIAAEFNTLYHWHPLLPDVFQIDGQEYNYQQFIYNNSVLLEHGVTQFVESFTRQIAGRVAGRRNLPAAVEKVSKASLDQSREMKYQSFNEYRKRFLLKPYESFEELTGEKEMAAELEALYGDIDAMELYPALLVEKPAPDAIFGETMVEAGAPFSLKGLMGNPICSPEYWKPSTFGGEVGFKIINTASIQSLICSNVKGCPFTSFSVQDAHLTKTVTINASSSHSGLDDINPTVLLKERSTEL
The experiment in a line: In vitro cyclooxygenase. Particulars: for Selectivity index (SI): COX-1 IC50/COX-2 IC50. It counts as biochemical.

Test [3] has as its system carrageenan-induced rat paw edema. The experiment in a line: Carrageenan-induced rat paw edema model. Format: in vivo. Particulars: 10 mg kg−1 po, n = 4; for Edema inhibition %, 1 h / Edema thickness ± SEM, 1 h: 1 h after carrageenan injection; for Edema inhibition %, 3 h / Edema thickness ± SEM, 3 h: 3 h after carrageenan injection; for Edema inhibition %, 6 h / Edema thickness ± SEM, 6 h: 6 h after carrageenan injection. In a few lines: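 Rats were dosed orally with test compound (10 mg kg−1) in 5% aqueous DMSO (v/v). […] Thirty minutes after dosing, 0.02 ml of 1% carrageenan was injected sub-plantar. Paw thickness was measured 1, 3 and 6 h after injection, and edema inhibition % was calculated from paw thickness.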
A general note: Carrageenan injected into the paw causes an acute inflammation.

What is called IC50 is the concentration that inhibits the measured activity by half.

`CS(=O)(=O)c1ccc(-c2nc3ccccc3n2CC(=O)N/N=C/c2ccccc2)cc1` [11a, (E)-N′-Benzylidene-2-(2-(4-(methylsulfonyl)phenyl)-1H-benzo[d]imidazol-1-yl) acetohydrazide] returned an IC50 in test [1] of 9.87 µM. Further, in test [2], half-maximal inhibition (IC50) required 0.19 µM and the “Selectivity index (SI)” value is given as 52. Besides, in test [3], the “Edema inhibition %, 1 h” value is given as 60%; the “Edema thickness ± SEM, 1 h” value is 1.048 ± 0.027 mm; the “Edema inhibition %, 3 h” value is on record as 64%; the “Edema thickness ± SEM, 3 h” value is listed as 0.812 ± 0.037 mm. Further, in test [3], the “Edema inhibition %, 6 h” value worked out at 69% and the “Edema thickness ± SEM, 6 h” value is reported as 0.578 ± 0.049 mm.
Compound `COc1ccc(/C=N/NC(=O)Cn2c(-c3ccc(S(C)(=O)=O)cc3)nc3ccccc32)cc1` [11c, (E)-N′-(4-Methoxybenzylidene)-2-(2-(4-(methylsulfonyl)phenyl)-1H-benzo[d]imidazol-1-yl) acetohydrazide] yielded an IC50 in test [1] of 11.3 µM. Also, in test [2], the IC50 was 0.11 µM and the “Selectivity index (SI)” value came to 103. Also, in test [3], the “Edema inhibition %, 1 h” value turned out to be 81%; the “Edema thickness ± SEM, 1 h” value is 0.487 ± 0.019 mm; the “Edema inhibition %, 3 h” value came to 92%; the “Edema thickness ± SEM, 3 h” value came to 0.181 ± 0.013 mm. In test [3], the “Edema inhibition %, 6 h” value was 93% and the “Edema thickness ± SEM, 6 h” value was 0.130 ± 0.010 mm.
`CS(=O)(=O)c1ccc(-c2nc3ccccc3n2CC(=O)N/N=C/c2ccc(F)cc2)cc1` [11d, (E)-N′-(4-Fluorobenzylidene)-2-(2-(4-(methylsulfonyl)phenyl)-1H-benzo[d]imidazol-1-yl) acetohydrazide] had an IC50 in test [1] of 10.2 µM. In addition, in test [2], the IC50 was determined as 0.12 µM and the “Selectivity index (SI)” value is listed as 85. Also, in test [3], the “Edema inhibition %, 3 h” value turned out to be 81%; the “Edema thickness ± SEM, 3 h” value was 0.427 ± 0.017 mm; the “Edema inhibition %, 6 h” value came to 90%; the “Edema thickness ± SEM, 6 h” value is given as 0.183 ± 0.014 mm.
In test [1], `CS(=O)(=O)c1ccc(-c2nc3cc(Cl)ccc3n2CC(=O)N/N=C/c2ccc(Cl)cc2)cc1` [11f, (E)-N′-(4-Chlorobenzylidene)-2-(5-chloro-2-(4-(methylsulfonyl)phenyl)-1H-benzo[d]imidazol-1-yl) acetohydrazide] showed an IC50 of 10.2 µM. Further, in test [2], the IC50 was 0.13 µM and the “Selectivity index (SI)” value turned out to be 79. Also, in test [3], the “Edema inhibition %, 1 h” value amounted to 78%; the “Edema thickness ± SEM, 1 h” value was 0.577 ± 0.020 mm; the “Edema inhibition %, 3 h” value came to 80%; the “Edema thickness ± SEM, 3 h” value is given as 0.449 ± 0.008 mm. In test [3], the “Edema inhibition %, 6 h” value worked out at 90% and the “Edema thickness ± SEM, 6 h” value is listed as 0.191 ± 0.011 mm.
In test [1], `COc1ccc(/C=N/NC(=O)Cn2c(-c3ccc(S(C)(=O)=O)cc3)nc3cc(Cl)ccc32)cc1` [11g, (E)-N′-(4-Methoxybenzylidene)-2-(5-chloro-2-(4-(methylsulfonyl)phenyl)-1H-benzo[d]imidazol-1-yl) acetohydrazide] gave an IC50 of 8.74 µM. Moreover, in test [2], the IC50 came to 0.13 µM and the “Selectivity index (SI)” value is recorded as 67. Moreover, in test [3], the “Edema inhibition %, 1 h” value is on record as 61%; the “Edema thickness ± SEM, 1 h” value is given as 1.017 ± 0.007 mm; the “Edema inhibition %, 3 h” value amounted to 65%; the “Edema thickness ± SEM, 3 h” value came out at 0.785 ± 0.018 mm. In addition, in test [3], the “Edema inhibition %, 6 h” value amounted to 78% and the “Edema thickness ± SEM, 6 h” value is given as 0.410 ± 0.018 mm.
